# Assay results reported in ChEMBL document CHEMBL1127795, “Small-molecule immunostimulants. Synthesis and activity of 7,8-disubstituted guanosines and structurally related compounds” (1994).
# Experiments:
# Type in all cases: functional
# Mus musculus [1] = species on record: Mus musculus; assay: Augment antibody response of B cells to sheep red blood cell (SRBC) challenge (adjuvanticity); settings: read-out: ED50 (the source's name)
# How it was run: (§1)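 CBA/CaJ spleen cells depleted of T cells with anti-T cell monoclonal antibody (1:1000, 30 min, 4 °C) then complement (37 °C, 45 min). Cultured ± 0.1% SRBC antigen in serum-containing medium with compound from zero to 10⁻³ M for 4 d. Plaque-forming cells counted in agarose with guinea pig complement. ED50 and maximal response relative to a concurrent standard.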
# Mus musculus [2] = species on record: Mus musculus; assay: Percent of maximum response was tested to augment the antibody response of B cells to sheep red blood cell challenge; how it was run: as §1
# Mus musculus [3] = species on record: Mus musculus; assay: Percent of maximum response was tested for its ability to act as B-cell mitogens (mitogenicity)
# How it was run: (§2)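 CBA/CaJ mouse spleen cells (1 × 10⁵/0.2 mL) exposed to graded compound concentrations, dissolved in water or DMSO and diluted in medium, for 24 h. [³H]thymidine then added for a further 24 h; incorporation by scintillation counting. ED50 and maximal response expressed relative to a concurrently run standard (loxoribine in most cases).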
# Mus musculus [4] = species on record: Mus musculus; assay: Ability to act as B-cell mitogens; settings: read-out: ED50 (the source's name); how it was run: as §2
EC50 (Mus musculus [4]) [µM],SMILES,EC50 (Mus musculus [1]) [µM],Max response (Mus musculus [2]) [%],Max response (Mus musculus [3]) [%]
485,C=CCSc1nc2c(O)nc(N)nc2n1C1OC(CO)[C@@H](O)[C@H]1O (some centres undefined),107,107,57
630,CCOC(=O)Cn1c(=O)n(C2OC(CO)[C@@H](O)[C@H]2O)c2nc(N)nc(O)c21 (some centres undefined),48,86,58
,Nc1nc(O)c2c(n1)n(C1OC(CO)[C@@H](O)[C@H]1O)c(=O)n2CC(O)CO (some centres undefined),45,136,
4500,Nc1nc(O)c2c(n1)n(C1OC(CO)[C@@H](O)[C@H]1O)c(=O)n2C/C=C/c1ccccc1 (some centres undefined),103,73,5
52,Cn1c(=O)n(C2OC(CI)[C@@H](O)[C@H]2O)c2nc(N)nc(O)c21 (some centres undefined),,32,4
20,C=CCn1c(=S)n(C2OC(CO)[C@@H](O)[C@H]2O)c2nc(N)nc(O)c21 (some centres undefined),1,100,151
532,Nc1nc(O)c2nc(S)n([C@@H]3O[C@H](CO)[C@@H](O)[C@H]3O)c2n1,50,100,100
,C=CCn1/c(=N\C#N)n([C@H]2OC(CO)[C@@H](O)[C@H]2O)c2nc(N)nc(O)c21 (some centres undefined),156,85,
,CCn1c(=O)n(C2OC(CO)[C@@H](O)[C@H]2O)c2nc(N)nc(O)c21 (some centres undefined),15,82,82
,[N-]=[N+]=NCC(O)Cn1c(=O)n(C2OC(CO)[C@@H](O)[C@H]2O)c2nc(N)nc(O)c21 (some centres undefined),39,91,
,Cn1c(=O)n([C@@H]2O[C@H](CO)[C@H]3OC(C)(C)O[C@H]32)c2nc(N)nc(O)c21,168,193,17
,Nc1nc(O)c2c(n1)n(C1OC(CO)[C@@H](O)[C@H]1O)c(=O)n2CC(O)CN1CCN(c2ccc(F)cc2)CC1 (some centres undefined),,16,
,Nc1nc(O)c2c(n1)n(C1OC(CO)[C@@H](O)[C@H]1O)c(=O)n2CC(O)CSc1ccccc1 (some centres undefined),142,12,
,COc1ccc(CCNCC(O)Cn2c(=O)n(C3OC(CO)[C@@H](O)[C@H]3O)c3nc(N)nc(O)c32)cc1OC (some centres undefined),,3,
,NCC(O)Cn1c(=O)n(C2OC(CO)[C@@H](O)[C@H]2O)c2nc(N)nc(O)c21 (some centres undefined),28,110,
,CC1(C)O[C@@H]2[C@H](O1)[C@@H](CO)O[C@H]2n1c(=O)n(C/C=C/c2ccccc2)c2c(O)nc(N)nc21,,16,10
,C=CCn1c(=O)n(CCC(COCc2ccccc2)COCc2ccccc2)c2nc(N)nc(O)c21,7,68,
100,CCCCn1c(=O)n(C2OC(CO)[C@@H](O)[C@H]2O)c2nc(N)nc(O)c21 (some centres undefined),11,86,70
600,CCCCCCn1c(=O)n(C2OC(CO)[C@@H](O)[C@H]2O)c2nc(N)nc(O)c21 (some centres undefined),,,11
2400,COc1ccc(Cn2c(=O)n(C3OC(CO)[C@@H](O)[C@H]3O)c3nc(N)nc(O)c32)cc1 (some centres undefined),135,44,14
,Nc1nc(O)c2c(n1)n(C1OC(CO)[C@@H](O)[C@H]1O)c(=O)n2Cc1ccccc1 (some centres undefined),6,110,
,C=CCn1c(=O)n(Cc2ccccc2)c2nc(N)nc(O)c21,5,25,
820,CN(C)CCCn1c(=O)n(C2OC(CO)[C@@H](O)[C@H]2O)c2nc(N)nc(O)c21 (some centres undefined),194,83,63
,C=CCn1c(=O)n(CCCCCCCC)c2nc(N)nc(O)c21,37,130,

SMILES,EC50 (Mus musculus [4]) [µM],EC50 (Mus musculus [1]) [µM],Max response (Mus musculus [2]) [%],Max response (Mus musculus [3]) [%]
C=CCn1c(=[Se])n(C2OC(CO)[C@@H](O)[C@H]2O)c2nc(N)nc(O)c21 (some centres undefined),118,15,70,107
